This is a sample that favours compounds with a hit; in the whole collection about 0.9% have one here.
ABCG2 block = blocks JC-1 efflux by human ABCG2 transporter; Q9UNQ0; AID 1325; 190,000 tested, 0.1% active; IgMXP3 cells, flow cytometry; inhibition, % at 6.6 µM;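 active = inhibition above 80%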;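 note: 0% = DMSO and 100% = nicardipine control wells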
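Assay system – ABCG2 IgMXP3 and barcoded ABCB1 CCRF-Adr cell mix · Input – 3 million cells/mL in well · Reagent – JC-1 fluorescent substrate · Compound – single test compound dose, 6.6 µM final · Timing – 10 min exposure at 25 °C with rotation, no wash · Detection – flow cytometry of retained JC-1 fluorescence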
RGS7-Gao = regulators of human RGS7-Galphao interaction. 220,000 tested, 0.35% active. AID 1439. binding response (% of control), % at 10 µM. Multiplexed bead flow cytometry, RGS7-Galphao binding; actives lie on both sides. P09471; in the data active = binding response below about 49% or above about 150%; inconclusive = no clear call, values can overlap the other calls; inactive = in between;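 note: fluorescent Galphao held in activated GDP-AlF4 state binding bead-coupled RGS7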
Target sequence (P09471 whole entry, looked up): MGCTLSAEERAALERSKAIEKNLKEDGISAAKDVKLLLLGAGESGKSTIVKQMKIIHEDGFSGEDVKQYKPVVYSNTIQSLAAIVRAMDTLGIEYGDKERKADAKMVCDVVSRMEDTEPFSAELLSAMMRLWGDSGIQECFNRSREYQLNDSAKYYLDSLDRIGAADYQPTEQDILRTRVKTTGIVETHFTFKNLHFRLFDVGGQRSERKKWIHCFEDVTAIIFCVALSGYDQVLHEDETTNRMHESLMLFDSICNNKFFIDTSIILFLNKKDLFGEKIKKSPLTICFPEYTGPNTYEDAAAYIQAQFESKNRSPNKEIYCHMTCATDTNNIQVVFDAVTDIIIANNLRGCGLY
RGS8-Gao = modulates binding of RGS8 to human Galphao. 220,000 tested, 0.34% active. P09471. response (percent of control binding), % at 10 µM. multiplexed bead flow cytometry; actives lie on both sides; in the data active = response below about 60% or above about 140%; inactive = in between;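 note: Galphao activated as the GDP aluminium fluoride complex binding bead-coupled RGS8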
RGS16-Gao HTS = RGS16-Galphao interaction regulator (human); bead-based flow cytometry RGS16-Galphao binding, fluorescence; actives lie on both sides; binding response (% of control), % at 10 µM; 220,000 tested, 0.38% active;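 note: Galphao activated by GDP with aluminum fluoride before binding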
RGS4-Gao reg = modulates binding of RGS4 to human Galphao; 220,000 tested, 0.33% active; Multiplexed bead flow cytometry; actives lie on both sides; binding response (% of control), % at 10 µM; P09471; in the data active = binding response below about 49% or above about 150%; inactive = in between;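 note: fluorescent Galphao activated with aluminum fluoride binding bead-coupled RGS4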
ABCB1 inh = inhibitors of human ABCB1 transporter, ABCG2 counter-screen; CCRF-Adr cells, JC-1 efflux, flow cytometry; inhibition, % at 6.6 µM; P08183; 190,000 tested, 0.067% active; in the data active = inhibition above about 40%;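 note: 0% = vehicle and 100% = reference inhibitor; higher value means more JC-1 retained so stronger ABCB1 efflux block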
RGS4-Gao HTS = regulators of human RGS4-Galphao interaction; 1,600 tested, 99% active; RGS4–Galpha-o binding response, % at 10 µM; multiplexed bead flow cytometry, RGS–Galpha-o binding; shares compounds with RGS16-Gao HTS; AID 1504;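 note: fluorescently labeled Galpha-o bound to GDP with aluminium fluoride binding biotinylated RGS beads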
Biotin-avidin = interferes with biotinylated probe binding to avidin beads; shares compounds with RGS16-Gao HTS; streptavidin beads, fluorescein-biotin binding, flow cytometry; inhibition, % at 10 µM; 1,700 tested, under 10 active;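 active = inhibition above 50%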;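 note: median green fluorescence of gated singlet beads compared with DMSO control wells; 0% = DMSO wells and 100% = complete loss of bead fluorescence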
RGS8-Gao confirm = confirmation of regulators of human RGS8-Galphao interaction. shares compounds with RGS16-Gao HTS. bead-based flow cytometry RGS8-Galphao binding, fluorescence; actives lie on both sides. binding response (% of control), % at 10 µM. 1,700 tested, 3% active; in the data active = binding response below about 72% or above about 130%; inactive = in between;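 note: Galphao activated as GDP AlF4 complex before binding bead RGS8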
RGS7-Gao single = confirmation of regulators of human RGS7-Galphao interaction | shares compounds with RGS16-Gao HTS | bead-based flow cytometry RGS7-Galphao binding; actives lie on both sides | response (percent of control binding), % at 10 µM | 1,700 tested, 7.8% active | AID 1837; in the data active = response below about 75% or above about 130%; inactive = in between;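 note: fluorescent Galphao activated with GDP and aluminum fluoride binding bead-coupled RGS7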
RGS16-Gao single = confirmation of regulators of human RGS16-Galphao interaction. AID 1838. shares compounds with RGS16-Gao HTS. bead-based flow cytometry, RGS16-Galphao binding; actives lie on both sides. response (% of control binding), % at 10 µM. 1,700 tested, 4% active; in the data active = response below about 74% or above about 130%; inactive = in between;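 note: Galphao activated as the GDP aluminium fluoride complex binding bead-coupled RGS16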
RGS4-Gao single = RGS4-Galphao interaction regulation, single point confirmation; RGS4-Galphao binding, multiplexed bead flow cytometry; actives lie on both sides; 1,700 tested, 4% active; shares compounds with RGS16-Gao HTS; binding response (% of control), % at 10 µM; AID 1840; in the data active = binding response below about 74% or above about 130%; inactive = in between
RGS19-Gao conf = RGS19-Galphao interaction regulation, single point confirmation | 1,700 tested, 5% active | bead-based flow cytometry RGS19-Galphao binding; actives lie on both sides | shares compounds with RGS16-Gao HTS | response (percent of control binding), % at 10 µM | AID 1841; in the data active = response below about 50% or above about 160%; inactive = in between;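 note: 100% = no compound control and 0% = blank background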
Target sequence (P09471 whole entry, looked up): as above
Target sequence (P49795 whole entry, looked up): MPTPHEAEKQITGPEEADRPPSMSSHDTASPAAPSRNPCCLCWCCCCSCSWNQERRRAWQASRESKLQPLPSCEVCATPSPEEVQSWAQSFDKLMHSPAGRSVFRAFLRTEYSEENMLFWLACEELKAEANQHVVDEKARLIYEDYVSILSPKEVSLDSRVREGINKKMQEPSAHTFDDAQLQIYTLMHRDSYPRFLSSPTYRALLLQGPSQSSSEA
Starred values were filed as active, the others as inactive; ? = inconclusive; · = no result given; [ ] = remark or other dose. Unless noted, the rule behind the calls is not given here.

SMILES	ABCG2 block	RGS7-Gao	RGS8-Gao	RGS16-Gao HTS	RGS4-Gao reg	ABCB1 inh	Biotin-avidin	RGS8-Gao confirm	RGS7-Gao single	RGS16-Gao single	RGS4-Gao single	RGS19-Gao conf	others
CN(C(=O)CO/N=C/c1ccc(OC(F)F)cc1)C1CCS(=O)(=O)C1 (configuration not stated)	1	99	100	100	99	0	·	·	·	·	·	·
CC(C)CNC(=O)c1ccc(COc2ccc(Cl)cc2Cl)o1	2	49*	60*	45	52	0	-2	100	96	99	98	108	RGS4-Gao HTS=52*
Cc1cc(C(F)(F)F)nn1CC(=O)NCc1cccs1	2	93	105	106	98	0	·	·	·	·	·	·
COc1ccc2cc3cc(C(=O)NCc4cccnc4)oc3nc2c1	8	100	107	116	102	2	·	·	·	·	·	·
O=S1(=O)CC2N=C(N(Cc3c(F)cccc3Cl)c3ccccc3F)SC2C1 (configuration not stated)	-1	12*	17*	11*	19*	0	1	102	98	104	102	98
CCOC(=O)c1cccc(NC(=O)CSc2nc3ccccc3c(=O)n2CCOC)c1	55	13*	9.5*	-10	23*	5	2	109	111	108	109	97
Cc1cc(C(F)(F)F)nn1CC(=O)NNC(=S)Nc1ccc(Cl)cc1	4	102	97	99	99	1	·	·	·	·	·	·
CCc1c(O)c(/C(C)=N\O)c(=O)n(-c2ccccc2)c1-c1ccccc1	-9	115	128	271*[activator]	111	0	10	105	93	102	93	76	RGS4-Gao HTS=111*
COc1cccc(Cn2c(Oc3ccccc3)nc3c2c(=O)n(C)c(=O)n3C)c1	11	90	86	-247*	83	2	·	·	·	·	·	·	RGS4-Gao HTS=83*
COc1cc(C(=S)N2CCOCC2)ccc1OC(=O)c1cc([N+](=O)[O-])c(C)c([N+](=O)[O-])c1	3	91	80	6.2*	86	6	-1	102	98	102	101	95	RGS4-Gao HTS=86*
C=CCn1c(SCC(=O)c2[nH]c(C)c(C(=O)OCC)c2C)nc2scc(-c3ccc(OC)c(OC)c3)c2c1=O	10	105	109	191*[activator]	168*[activator]	3	0	100	105	101	102	99
CC1(C)CC(=O)C(C=NCC(N)=O)=C(O)C1	2	149	146*[activator]	151	147	0	·	·	·	·	·	·	RGS4-Gao HTS=147*
COCc1cc(C)nc(SCC(=O)Nc2ccccc2C)c1C#N	4	103	100	101	99	0	·	·	·	·	·	·
CC(C)NS(=O)(=O)c1ccc(OCC(=O)Nc2ccc3c(c2)OCO3)cc1	1	31*	39*	33	38*	0	-2	99	96	99	97	92
CCN(CC)S(=O)(=O)c1ccc2c(c1)nc(CCC(=O)Nc1ccc3c(c1)OCO3)n2CC	13	88	71	20*	82	1	-1	100	87	98	92	102	RGS4-Gao HTS=82*
CCOC(=O)Cc1csc(NC(=O)CSc2nnc(-c3ccc(F)cc3)o2)n1	0	57	72	-13*	61	0	-1	95	68*	84	80	54	RGS4-Gao HTS=61*
CCOC(=O)Cc1csc(NC(=O)C2C3C=CC(C3)C2C(=O)O)n1 (configuration not stated)	27	105	102	102	99	-1	·	·	·	·	·	·
CC(C)Cc1nnc(NC(=O)CSc2ccccn2)s1	9	·	·	·	·	0	0	102	97	102	99	105
O=C1CSc2ccc(C(=O)Nc3cccc(S(=O)(=O)Nc4ccc(Br)cc4)c3)cc2N1	-6	96	94	96	98	-1	·	·	·	·	·	·
COc1ccc(OCCOC(=O)c2cccc(-n3cnnn3)c2)cc1	0	17*	29*	4.0*	15*	0	1	101	97	101	100	93
Cc1ccc2c(c1)-c1[nH]c(=S)ncc1CS2	-1	100	99	100	100	-1	·	·	·	·	·	·
FC(F)Sc1nc(-c2ccccc2)c(-c2ccccc2)n1C(F)F	18	174*[activator]	100	106	117	1	-1	102	97	100	100	86	RGS4-Gao HTS=117*
CC(=O)c1cc(C#N)c(SCC(=O)OC(C)(C)C)nc1C	2	183*[activator]	103	109	117	0	1	97	97	96	99	86	RGS4-Gao HTS=117*
COC(=O)c1cccc(NC(=O)c2nn(C(C)C)c(=O)c3ccccc23)c1	1	99	99	99	104	0	·	·	·	·	·	·
CC1=NOC(=O)/C1=C/c1ccc(N(C)C)cc1	27	102	100	100	101	-2	·	·	·	·	·	·
Clc1ccccc1-c1nnc(-c2ccc3c(c2)OCO3)o1	41	111	104	106	102	0	·	·	·	·	·	·
Cc1nc2ccc(F)cc2cc1C(=O)Nc1cccc(Cl)c1C	-1	94	100	103	96	0	·	·	·	·	·	·
CCOC(=O)c1c(-c2cccs2)csc1NC(=O)CN(CC)CC	6	42*	55*	38	46*	1	-1	99	95	99	95	105
CC(C)CCNC(=O)NC(=O)COC(=O)C1=COCCO1	-1	17*	13*	9.2*	21*	0	-1	101	100	101	104	98

Bioassay records from PubChem.
